In the library only some 1.8% were active in any assay of this set; here they are far more common.
CASP6 VEID inh: inhibitors of human caspase-6. P55212. purified caspase-6, Z-VEID-R110 cleavage fluorescence. inhibition, % at 12.5 µM. actives 0.53% (n = 350,000). AID 686996;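 active means mean inhibition across replicates at least about 35%, with every replicate also reaching that limit, limit read from the data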
NSD2 inh: inhibitors of human histone methyltransferase NSD2; actives 0.54% (n = 310,000); NSD2 peptide methylation, AlphaScreen, 120 min; inhibition, % at 12.5 µM; in the data active means inhibition above about 50%
LEDGF integ inh: blocks HIV-1 LEDGF/p75-dependent DNA integration. TR-FRET IN-LEDGF/p75 DNA integration, Eu/Cy5. inhibition, % at 3.7 µM. actives 0.64% (n = 370,000). AID 743269;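 active means inhibition above the screen-wide mean plus 3 SD, cut at about 13% in these data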;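 further: signal is the Cy5 over europium emission ratio at 671 and 618 nm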
UHRF1 MBD2 ctr: blocks human UHRF1 binding to methylated DNA; inhibition, % at 4.4 µM; actives 0.75% (n = 370,000); Q96T88; AID 687016; UHRF1 binding to methylated oligo, TR-FRET;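 further: UHRF1 SRA domain binding a hemimethylated CpG hairpin DNA probe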
Target sequence (Q96T88 whole entry, looked up, the tested form may be a part): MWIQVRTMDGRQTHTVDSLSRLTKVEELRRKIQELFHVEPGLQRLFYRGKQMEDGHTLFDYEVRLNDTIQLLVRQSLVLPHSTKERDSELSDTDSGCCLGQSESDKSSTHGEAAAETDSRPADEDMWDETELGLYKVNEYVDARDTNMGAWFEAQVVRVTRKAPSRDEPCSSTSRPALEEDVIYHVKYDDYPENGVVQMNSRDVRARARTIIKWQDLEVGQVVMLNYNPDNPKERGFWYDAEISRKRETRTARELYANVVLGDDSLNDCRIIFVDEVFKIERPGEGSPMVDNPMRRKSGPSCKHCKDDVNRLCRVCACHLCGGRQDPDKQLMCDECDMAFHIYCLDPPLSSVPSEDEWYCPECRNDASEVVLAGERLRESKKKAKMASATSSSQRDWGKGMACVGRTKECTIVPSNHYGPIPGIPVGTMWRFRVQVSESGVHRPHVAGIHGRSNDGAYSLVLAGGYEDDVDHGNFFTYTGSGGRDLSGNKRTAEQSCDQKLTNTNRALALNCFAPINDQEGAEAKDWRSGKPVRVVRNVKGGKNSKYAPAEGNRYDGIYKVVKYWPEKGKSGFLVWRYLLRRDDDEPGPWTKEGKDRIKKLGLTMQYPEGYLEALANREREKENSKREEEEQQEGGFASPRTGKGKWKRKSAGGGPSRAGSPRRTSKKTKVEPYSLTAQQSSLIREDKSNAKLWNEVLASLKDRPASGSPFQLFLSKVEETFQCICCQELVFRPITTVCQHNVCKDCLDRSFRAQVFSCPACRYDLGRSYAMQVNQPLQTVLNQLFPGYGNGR
TDP2 inh: blocks human TDP2 phosphodiesterase activity. actives 0.34% (n = 370,000). recombinant TDP2, T5PNP hydrolysis, p-nitrophenol absorbance 415 nm. inhibition, % at 12.8 µM;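 active means inhibition above the mean of all tested compounds plus 3 SD, set per campaign, cut at about 25% in these data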
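test system = human TDP2 enzyme | input = TDP2 enzyme at 120 nM final | medium = 50 mM Tris-HCl pH 7.5 with Mg2+, KCl, DTT, BSA | also added = T5PNP substrate, 5 mM | times = 2 h at 37 °C | technique = epi absorbance | benchmarks = high control without enzyme, low control DMSO plus TDP2 | replication = each compound tested once, singlicate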
MBD2 inh: blocks human MBD2 binding to methylated DNA; Q9UBB5; TR-FRET, MBD2 binding to methylated oligonucleotide; inhibition, % at 4.4 µM; actives 0.31% (n = 370,000); AID 686964; in the data active means inhibition above about 13%
UHRF1 ctr MBD2: inhibits human UHRF1 binding to methylated oligonucleotide, MBD2 counter-screen; AID 720530; shares compounds with MBD2 inh; TR-FRET; inhibition, % at 4.4 µM; actives 25% (n = 1,000);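 further: UHRF1 SRA domain binding a labeled hemimethylated CpG hairpin DNA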
MBD2 confirm: MBD2-DBD methyl-DNA binding inhibition, TR-FRET confirmation | actives 26% (n = 1,000) | TR-FRET MBD2-DBD binding to methylated oligonucleotide | inhibition, % at 4.4 µM | shares compounds with MBD2 inh; in the data active means inhibition above about 14%
Large screens that a line does not name were inactive (follow-up assays come after a bar, where shown). Unless noted, no stated cut-off is given here; in the data, active means inhibition above about 21%; inactive means the rest.

CC1CN(S(=O)(=O)c2cccc(C(=O)NCc3ccccn3)c2)CC(C)O1 (stereo not drawn)	UHRF1 MBD2 ctr 28.3
Cc1ccc(Nc2ncnc3sccc23)c(C)c1	CASP6 VEID inh 99
CC(C)(C)OC(=O)N1Cc2ccccc2C[C@H]1C(=O)NCC(=O)NC1CCCC1	none (no result: NSD2 inh)
C[C@@H]1CN([C@H](C)CO)C(=O)c2cc(C#C[C@@H](C)O)cnc2O[C@@H]1CN(C)C(=O)c1ccccc1	none (no result: NSD2 inh, LEDGF integ inh, UHRF1 MBD2 ctr, TDP2 inh, MBD2 inh)
NCCc1c(-c2ccccc2)n(-c2ccccc2)c2ccccc12	NSD2 inh 60
COc1ccc(Cc2c(-c3ccc(F)cc3)nc3ccc(C)cn23)c(C)c1	UHRF1 MBD2 ctr 21 (no result: NSD2 inh)
COc1ccc(NC(=O)CN2CCN(c3ccccc3C)CC2)cc1	UHRF1 MBD2 ctr 79.2
CCOC(=O)c1c(C)n(C)c2ccc(OC)c([N+](=O)[O-])c12	UHRF1 MBD2 ctr 29, MBD2 inh 13 | UHRF1 ctr MBD2 inactive | MBD2 confirm inactive
CCC(C)(C)NC(=O)C(c1ccc(C)cc1)N(CC1CCCO1)C(=O)CCC(=O)Nc1ccccn1 (stereo not drawn)	UHRF1 MBD2 ctr 33
CCOc1ccc(NC(=O)CN2CCCC2c2cccs2)cc1S(=O)(=O)N1CCCC1 (stereo not drawn)	MBD2 inh 42 | UHRF1 ctr MBD2 inactive | MBD2 confirm inactive
CN(C)CCNc1ccc2nnn3c4ccc(O)cc4c(=O)c1c23	none (no result: NSD2 inh)
CCN(CC)CCCNC(=O)c1cn(C)c2ccc(S(=O)(=O)N(C)C)cc2c1=O	UHRF1 MBD2 ctr 27 (no result: NSD2 inh)
C/C(N)=C(/C#N)C(=O)CN1C(=O)NC(Cc2c[nH]c3ccccc23)C1=O (stereo not drawn)	CASP6 VEID inh 48
COc1ccc(-c2ccc(SCC(=O)Nc3nccs3)nn2)cc1OC	UHRF1 MBD2 ctr 21
COc1ccc(-c2nnc3ccc(SCC(=O)Nc4nccs4)nn23)cc1OC	none
COC(=O)c1ccc2nc(-c3ccc(Cl)cc3)c(Cc3ccccc3)n2c1	UHRF1 MBD2 ctr 23.1 (no result: NSD2 inh)
C[C@H](CO)N1C[C@H](C)[C@@H](CN(C)C(=O)Nc2ccc(C(F)(F)F)cc2)Oc2ccc(NC(=O)Nc3cccc4ccccc34)cc2CC1=O	none (no result: NSD2 inh, LEDGF integ inh, UHRF1 MBD2 ctr, TDP2 inh, MBD2 inh)
COC(=O)c1ccc2nc(-c3ccco3)c(Cc3ccc(C)cc3)n2c1	UHRF1 MBD2 ctr 22.8 (no result: NSD2 inh)
COc1ccc(C2=NO[C@@H]3C(=O)N(c4ccc5c(c4)OCCO5)C(=O)[C@H]23)cc1OC	none (no result: CASP6 VEID inh)
CCC(=O)N1[C@@H]2c3ccc(C4=CCCC4)c(=O)n3C[C@@H]2[C@@H](CO)[C@@H]1C(=O)NC1CCC1	none (no result: NSD2 inh, LEDGF integ inh, UHRF1 MBD2 ctr, TDP2 inh, MBD2 inh)
C[C@@H]1CCCCO[C@@H](CN(C)CC2CCCCC2)[C@H](C)CN([C@H](C)CO)C(=O)c2cc(NS(=O)(=O)c3cn(C)cn3)ccc2O1	none (no result: NSD2 inh, LEDGF integ inh, UHRF1 MBD2 ctr, TDP2 inh, MBD2 inh)
O=C(O)c1ccc(NC(=O)c2cn(-c3ccccc3)nc2-c2ccccc2)cc1	none
O=C(NCC1COc2ccccc2O1)c1ccc(F)c(S(=O)(=O)N2CCOCC2)c1 (stereo not drawn)	CASP6 VEID inh 52.0
CN(C)c1cc(N/N=C/c2ccccc2C(F)(F)F)nc(N(C)C)n1	none
CCCCC(=O)/C=C/n1c(=S)oc2ccccc21	UHRF1 MBD2 ctr 23
CC1CN(S(=O)(=O)c2ccc(C(=O)Nc3ccc(S(=O)(=O)Nc4ncccn4)cc3)cc2)CC(C)O1 (stereo not drawn)	UHRF1 MBD2 ctr 36.0 (no result: NSD2 inh)
CCCNC(=O)c1ccc(CN2CCc3ccccc3C2)cc1	none (no result: CASP6 VEID inh)
COc1ccc(S(=O)(=O)N(C)C[C@H]2OCCCC[C@H](C)Oc3ccc(NC(=O)CCC(F)(F)F)cc3C(=O)N([C@H](C)CO)C[C@@H]2C)cc1	none (no result: NSD2 inh, LEDGF integ inh, UHRF1 MBD2 ctr, TDP2 inh, MBD2 inh)
COC(=O)CSc1nnc(-c2ccoc2C)n1-c1ccc(C)cc1	UHRF1 MBD2 ctr 22 (no result: CASP6 VEID inh)
O=C(NC1C(=O)NNC1c1ccc(Cl)cc1)c1ccc(F)cc1 (stereo not drawn)	none
COc1ccc(NC(=S)Nc2ccc3cn[nH]c3c2)cc1	none (no result: NSD2 inh)
CS(=O)(=O)N1N=C(c2ccco2)CC1c1ccccc1 (stereo not drawn)	none
C[C@@H]1CN([C@H](C)CO)C(=O)c2cc(NC(=O)c3ccncc3)ccc2O[C@@H](C)CCCCO[C@@H]1CN(C)Cc1ccncc1	none (no result: NSD2 inh, LEDGF integ inh, UHRF1 MBD2 ctr, TDP2 inh, MBD2 inh)
COc1ccc(Cc2c(-c3ccc(OC)c(OC)c3)nc3ccc(C)cn23)c(C)c1	UHRF1 MBD2 ctr 24 (no result: NSD2 inh)
CCOC(=O)c1c(N)sc(N)c1C(=O)OCC	none
Cc1ccc(S(=O)(=O)NCC(=O)OCC(=O)c2ccc(S(=O)(=O)N3CCCCC3)cc2)cc1C	MBD2 inh 25 | UHRF1 ctr MBD2 inactive | MBD2 confirm inactive
COc1ccc(Cc2c(C3CCCCC3)nc3ccc(C)cn23)c(C)c1	UHRF1 MBD2 ctr 25, MBD2 inh 18 (no result: NSD2 inh) | UHRF1 ctr MBD2 inactive | MBD2 confirm inactive
Cc1ccc(S(=O)(=O)N(C)C[C@@H]2Oc3ncc(C#CCC(C)C)cc3C(=O)N([C@H](C)CO)C[C@H]2C)cc1	UHRF1 MBD2 ctr 23 (no result: NSD2 inh)
CC1CCCCC1NC(=O)COC(=O)c1ccc([N+](=O)[O-])o1 (stereo not drawn)	CASP6 VEID inh 48 (no result: NSD2 inh)
NC(Cc1c[nH]c2ccccc12)C(=O)NCc1ccccc1 (stereo not drawn)	UHRF1 MBD2 ctr 25
O=C(CCN1C(=O)NC2(CCCC2)C1=O)Nc1cccc(S(=O)(=O)N2CCOCC2)c1	CASP6 VEID inh 42
COc1ccc(CC(=O)Nc2cccc(S(=O)(=O)N3CCCCC3)c2)cc1	MBD2 inh 40 | UHRF1 ctr MBD2 inactive | MBD2 confirm inactive
C/C(CC(=O)Nc1ccc2ccccc2c1)=N\NC(=O)c1cnccn1	none (no result: CASP6 VEID inh)
CO[C@@H]1CN(C)C(=O)c2ccc(NC(C)=O)cc2OC[C@H](C)N(Cc2ccccc2F)C[C@H]1C	none (no result: NSD2 inh, LEDGF integ inh, UHRF1 MBD2 ctr, TDP2 inh, MBD2 inh)
N#Cc1ccc(C(=O)OCC(=O)N2CCN(C(=O)c3ccco3)CC2)cc1	none
CC1CCN(Cc2nnnn2CCCC(=O)NC(c2ccccn2)C(F)(F)F)CC1 (stereo not drawn)	LEDGF integ inh 28
COc1ccc(NC(=O)c2cccs2)cc1C(=O)N1CCN(c2ccccc2)CC1	MBD2 inh 24 | UHRF1 ctr MBD2 inactive | MBD2 confirm inactive
CC(C)NC(=O)Nc1ccc2c(c1)C(=O)N([C@H](C)CO)C[C@H](C)[C@@H](CN(C)S(=O)(=O)c1cccs1)OCCCC[C@H](C)O2	none (no result: NSD2 inh, LEDGF integ inh, UHRF1 MBD2 ctr, TDP2 inh, MBD2 inh)
CN1N=C(N)c2cn(C3OC(COP(=O)(O)O)C(O)C3O)c3ncnc1c23 (stereo not drawn)	CASP6 VEID inh 46
Cc1ccc(CNC(=O)c2ccc(N3CCC4(CC3)CC(c3ccccc3)=NO4)c([N+](=O)[O-])c2)cc1	UHRF1 MBD2 ctr 22 (no result: NSD2 inh)

Screening results deposited in PubChem by several laboratories.
